Compounds with a hit are over-represented: about 1.6% of the library has one in this group of screens.
NCF1 inh = p47phox/p22phox peptide binding inhibitors, primary screen, biochemical, uHTS, NADPH oxidase regulatory subunit. Neutrophil cytosol factor 1 (Homo sapiens), P14598. inhibition, % at 24.7 µM. AID 1274, 2008. fluorescence polarization, 2 h. 220,000 tested, 0.53% active
Target sequence (P14598 whole entry, looked up): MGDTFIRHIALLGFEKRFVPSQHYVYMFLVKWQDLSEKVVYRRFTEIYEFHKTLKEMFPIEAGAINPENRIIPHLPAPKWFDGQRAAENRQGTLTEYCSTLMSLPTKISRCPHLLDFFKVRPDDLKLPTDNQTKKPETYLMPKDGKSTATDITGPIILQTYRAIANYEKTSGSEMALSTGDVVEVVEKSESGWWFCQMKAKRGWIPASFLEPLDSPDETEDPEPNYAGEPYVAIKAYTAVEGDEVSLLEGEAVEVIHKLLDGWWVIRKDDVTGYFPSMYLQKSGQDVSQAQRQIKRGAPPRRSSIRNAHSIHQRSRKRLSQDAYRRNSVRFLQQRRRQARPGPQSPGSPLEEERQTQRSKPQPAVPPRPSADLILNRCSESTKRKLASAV
eIF4E 4G PPI = eIF4E–eIF4G protein interaction inhibitors, primary screen, biochemical, uHTS, TR-FRET, eIF4GI fragment; inhibition, % at 21.7 µM; AID 782, 2007; Eukaryotic translation initiation factor 4E (Mus musculus) + Eukaryotic translation …; TR-FRET eIF4E-eIF4GI(517-606) binding, 2 h; 220,000 tested, 0.37% active
TbMetRS inhib = T. brucei MetRS inhibitors, primary screen, biochemical, luminescence | methionyl-tRNA synthetase (Trypanosoma brucei brucei) | purified T. brucei MetRS, ATP depletion, Kinase-Glo luminescence | inhibition, % at 11.9 µM | 360,000 tested, 0.4% active;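 active = inhibition above a per-plate cutoff of the control wells' mean inhibition plus 3 SD, cut at about 5.5% in these data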
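Dosing: 11.9 µM single point; system: parasite MetRS enzyme; technique: luminescence of leftover ATP; times: 15 min enzyme-compound preincubation, 2 h reaction, 10 min detection, 25 °C; replicates: each compound tested once; read-out basis: percent inhibition relative to median high and low control wells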
UBC9 SUMO inh = inhibitors of in vitro SUMOylation cascade, primary screen, biochemical, HTRF, uHTS | SUMO-conjugating enzyme UBC9 (Homo sapiens), P63279 | HTRF SUMOylation assay, SAE1/SAE2 + UBC9 | inhibition, % at 35 µM | 290,000 tested, 0.36% active; in the data active = inhibition above about 50%, passing the limit was not always enough
14-3-3 Bad PPI = inhibitors of 14-3-3 zeta/Bad binding, primary screen, biochemical, TR-FRET, bovine 14-3-3 zeta; inhibition, % at 21.7 µM; 220,000 tested, 0.71% active; 14-3-3 protein zeta/delta (Bos taurus), P63103; AID 781, 2007; TR-FRET 14-3-3zeta/Dy647-pBad peptide displacement, 1 h;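 active = inhibition above about 70%, limit read from the data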
Target sequence (P63103 whole entry, looked up): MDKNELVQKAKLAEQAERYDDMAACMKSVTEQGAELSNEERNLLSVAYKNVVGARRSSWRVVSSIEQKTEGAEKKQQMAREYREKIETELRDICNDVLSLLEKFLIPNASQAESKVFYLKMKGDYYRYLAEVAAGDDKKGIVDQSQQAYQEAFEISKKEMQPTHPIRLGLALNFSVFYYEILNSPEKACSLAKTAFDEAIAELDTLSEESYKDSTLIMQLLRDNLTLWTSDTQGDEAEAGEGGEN
p97 ATPase inh = inhibitors of human p97 ATPase, primary screen, biochemical. 220,000 tested, 0.42% active. AID 1481, 2009. inhibition, % at 8 µM. recombinant p97 ATPase, Kinase-Glo ATP luminescence, 3 h. Transitional endoplasmic reticulum ATPase (Homo sapiens), P55072; in the data active = inhibition above about 15%
p97 confirm = p97 ATPase inhibitors, retest, confirmation, biochemical; recombinant p97 ATPase, Kinase-Glo ATP luminescence; inhibition, % at 8 µM; 760 tested, 44% active; AID 1517, 2009; shares compounds with p97 ATPase inh;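 active = percent inhibition of p97 ATPase above a set limit, the primary screen's mean plus 3 SD, cut at about 15% in these data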
Numbers stand for hits; - = inactive; . = no result shown.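 The calls were made as follows, unless noted: active = inhibition above about 30% (limit read from the data); inactive = the rest.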

SMILES	NCF1 inh	eIF4E 4G PPI	TbMetRS inhib	UBC9 SUMO inh	14-3-3 Bad PPI	p97 ATPase inh	p97 confirm
CC(=O)c1ccc2c(c1)C1C=CCC1C(C(=O)O)N2 (centres undefined)	-	30.6	-	78.3	-	20.2	29.9
OC1CCC2CN3CCc4c([nH]c5ccccc45)C3CC2C1 (centres undefined)	.	.	-	.	.	.	.
CN(CCC#N)C(=O)CSc1nc2scc(-c3ccccc3)c2c(=O)[nH]1	-	-	-	-	-	15.9	-
OC1(C(F)(F)F)CC(c2ccc3ccccc3c2)=NO1 (centres undefined)	-	-	-	-	-	-	.
O=C(Cc1ccccc1)NC1(O)C(=O)c2ccccc2C1=O	-	-	-	-	-	15.7	15.2
C#CCOCCOCCOCCNc1nc(N2CCN(C(=O)Cn3cc(CCCN=C(N)N)nn3)CC2)nc(N2CCN(C(=O)[C@H]([C@@H](C)O)n3cc(CCCCN)nn3)CC2)n1	.	.	-	.	.	.	.
CC(=O)Nc1cc(OC(C)=O)c2nonc2c1OC(C)=O	.	.	28	101	.	30	32
CC(C)(C)NC(=O)C1C(c2ccccc2)=Nc2ccccc2N1C(=O)c1ccc(C(F)(F)F)cc1 (centres undefined)	.	.	-	.	.	.	.
C=CC[n+]1c(-c2ccc(OC)cc2)csc1NNC(=O)Nc1ccccc1	-	-	-	-	-	17.3	-
CC(C)OC(=O)CSc1n[nH]c(-c2cccnc2)n1	-	-	-	-	-	15	-
COc1ccc(/C=C2/C(=O)N(Cc3ccccc3)N=C2C)cc1	-	-	-	-	-	32.7	-
COc1ccc(Cl)cc1NC(=O)CC(C)=O	-	-	-	-	-	17	-
Cc1cc(O)c(C=O)c2c1C(=O)Oc1c(CO)c(O)c3c(c1O2)C(O)OC3=O (centres undefined)	-	-	-	96	-	64	24
Cc1c(Cl)cnc(NC(=O)COC(=O)c2cccs2)c1Cl	.	.	-	.	.	.	.
CCn1ncc(-c2cc(C(=O)O)no2)c1C	-	-	.	-	-	-	.
Cc1ccc(-c2nc(N/N=C/c3cccnc3)c3ccccc3n2)cc1	-	-	-	-	-	-	.
O=[N+]([O-])c1ccc(Oc2ccc(S(=O)(=O)N3CCOCC3)cn2)cc1	.	.	-	.	.	.	.
COC(=O)C1=COC(OC2OC(CO)C(O)C(O)C2O)C2C(C)CC(=O)C12 (centres undefined)	.	.	-	.	.	.	.
CCN(C(=O)COC(=O)c1ccc(N2C(=O)c3ccccc3C2=O)cc1)C1CCS(=O)(=O)C1 (centres undefined)	-	-	-	-	-	-	.
O=Cc1cc(Br)c(OC(=O)N2CCOCC2)c(Br)c1	.	.	-	-	.	.	.
O=C(NC(=C(Cl)Cl)S(=O)(=O)c1ccc(Cl)cc1)c1ccccc1	-	-	-	-	-	25	27
Clc1ccccc1N1CCN(Cc2c[nH]c3ccccc23)CC1	.	.	-	.	.	.	.
CCCSCCCNC(=O)CN1C(=O)COc2ccc(S(=O)(=O)N3CCCC3)cc21	.	.	-	-	.	.	.
CCOc1cc(/C=C2/C(=O)N(c3ccccc3)N=C2C)ccc1OC(=O)c1ccco1	-	-	-	-	-	27	-
Cn1c2ccccc2c(=O)c2c(=O)n(Cc3ccco3)c(-c3ccc(F)cc3)nc21	-	-	-	-	-	46	17
SMILES	NCF1 inh	eIF4E 4G PPI	TbMetRS inhib	UBC9 SUMO inh	14-3-3 Bad PPI	p97 ATPase inh	p97 confirm
OCC#Cc1ncc(C(F)(F)F)cc1Cl	-	-	-	-	-	28	33
N#Cc1cc2ccc(N3CCOCC3)cc2cc1C#N	.	.	-	-	.	15.4	19.0
O=C(NCCc1ccccc1Cl)C1CCC(=O)N(CC2CCCCC2)C1 (centres undefined)	.	.	-	-	.	.	.
CCSc1nnc(-c2ccccc2N=Cc2c(C)[nH]n(-c3ccccc3)c2=O)c(=O)[nH]1	-	-	-	-	-	-	.
CC(=O)Nc1cccc(-c2cn3ccc(C)cc3n2)c1	-	-	-	-	-	17.4	21.3
Cc1ccc(C(=O)NC(=C(Cl)Cl)S(=O)(=O)c2ccc(Cl)cc2)cc1	-	-	-	-	-	17	23

Screens (PubChem BioAssay)
